A short description of data set [1]: Cytotoxicity on Vero cells. It counts as cell-based. To be noted: African green monkey.
For data set [2], the system named is P. falciparum resistant strain F32-ART. Put plainly: Antiplasmodial activity. It counts as cell-based. To be noted: Plasmodium falciparum, F32, read-out: P. falciparum F32ART IC50. In a few lines:
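Test compounds screened against artemisinin-resistant P. falciparum F32-ART (selected after 144 intermittent, increasing artemisinin doses) by SYBR Green at 1 and 10 μM, in triplicate, in two independent experiments. Compounds giving around or above 50% growth inhibition at 10 μM were retested at four doses, each in triplicate, to derive IC50.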

The test system of data set [3] is L. donovani intramacrophage amastigote forms (LV9). Put plainly: In vitro antileishmanial evaluation on intramacrophage amastigotes. It is filed as cell-based. To be noted: Leishmania donovani, RAW264.7, 48 h, read-out: L. donovani IC50. In a few lines:
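RAW 264.7 macrophages were infected with L. donovani LV9 axenic amastigotes at 10 parasites per macrophage. Test compound was added 24 h post-infection for 48 h, with top concentrations set from RAW 264.7 cytotoxicity. Parasite growth reduction was read by SYBR Green incorporation and IC50 derived by regression. Miltefosine served as reference drug.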

The nature of data set [4]: Cytotoxicity on RAW 264.7 macrophages. It is filed as cell-based. To be noted: mouse.
Data set [5] concerns L. donovani axenic amastigotes (LV9). Put plainly: In vitro antileishmanial evaluation on axenic amastigotes. It counts as cell-based. To be noted: Leishmania donovani, read-out: IC50 on the axenic form of L. donovani.
The subject of another data set is M. tuberculosis H37Rv. Put plainly: MIC determination by resazurin reduction microplate assay. It is filed as cell-based, Mycobacterium tuberculosis. To be noted: MIC comparison with literature BNF15. On the technique in general: Resazurin is reduced to fluorescent resorufin, in cell work by metabolically active cells.

These results are taken from publication PMC9558256 (ACS Omega, 2022).

Each structure is given as a SMILES string. Where only a bound is given, the exact number is not on record here.

By CC50 is commonly meant the concentration that lowers cell viability or growth by half. Usually IC50 stands for the concentration at which inhibition is half-maximal. With `CCCCNc1oc2c(c1C1CCN(Cc3ccccc3)CC1)C(=O)c1ccccc1C2=O` [Compound 27, 3-(1-Benzylpiperidin-4-yl)-2-(butylamino)naphtho[2,3-b]furan-4,9-dione], half-maximal cytotoxicity in data set [1] (CC50) was put at 24 µM. For the same compound, the IC50 in data set [2] was 4 µM.

Take `CCCCCCCCCCCCCCCCOP(=O)([O-])OCC[N+](C)(C)C` [miltefosine, reference compound]: the IC50 in data set [3] is 1.46 µM. The CC50 in data set [4] amounted to 22.6 µM.

For the compound `CCCCNc1oc2c(c1-c1ccc(Cl)cc1)C(=O)c1ccccc1C2=O` [Compound 23, 2-(Butylamino)-3-(4-chlorophenyl)naphtho[2,3-b]furan-4,9-dione], the IC50 in data set [2] is more than 10 µM.

Consider `COc1cc(-c2c(NC(C)(C)C)oc3c2C(=O)c2ccccc2C3=O)cc(OC)c1OC` [Compound 11, 2-(tert-Butylamino)-3-(3,4,5-trimethoxyphenyl)naphtho[2,3-b]furan-4,9-dione], for which, in data set [2], the IC50 is more than 10 µM.

Take `CCCCNc1oc2c(c1-c1cc(OC)c(OC)c(OC)c1)C(=O)c1ccccc1C2=O` [Compound 24, 2-(Butylamino)-3-(3,4,5-trimethoxyphenyl)naphtho[2,3-b]furan-4,9-dione]: the CC50 in data set [1] was more than 100 µM. Further, the IC50 in data set [2] was found to be 9 µM.

Turning to `Cn1ncc2cc(-c3c(NC4CCCCC4)oc4c3C(=O)c3ccccc3C4=O)ccc21` [Compound 20, 2-(Cyclohexylamino)-3-(1-methyl-1H-indazol-5-yl)naphtho[2,3-b]furan-4,9-dione], in data set [2], the IC50 stood at 10 µM.

Regarding `O=C1C=C(O)C(=O)c2ccccc21` [lawsone (1), 2-hydroxy-1,4-naphthoquinone, reference compound], the IC50 in data set [3] was 6.27 µM; in data set [2], more than 10 µM. Also, it took 44 µM to reach half-maximal cytotoxicity in data set [4] (CC50).

`O=C1c2ccccc2C(=O)c2c1oc(NC1CCCCC1)c2-c1ccc([N+](=O)[O-])o1` [Compound 21, 2-(Cyclohexylamino)-3-(5-nitrofuran-2-yl)naphtho[2,3-b]furan-4,9-dione]: the IC50 in data set [2] is more than 10 µM.

For `O=C1c2ccccc2C(=O)c2c1oc(NC1CCCCC1)c2-c1ccc(Cl)cc1` [Compound 18, 3-(4-Chlorophenyl)-2-(cyclohexylamino)naphtho[2,3-b]furan-4,9-dione], the CC50 in data set [1] was determined as 50 µM; in data set [4], 54.2 µM. In addition, the IC50 in data set [3] was 9.41 µM; in data set [5], less than 10 µM; in data set [2], 11 µM.

With `CC(C)(C)NC=C1C(=O)C(=O)c2ccccc2C1=O` [Compound 28, 3-((tert-Butylamino)methylene)naphthalene-1,2,4(3H)-trione], the CC50 in data set [1] was more than 50 µM; in data set [4], more than 100 µM. In addition, the IC50 is 3.5 µM in data set [3], less than 10 µM in data set [5] and 1.4 µM in data set [2].

For `COc1cc(-c2c(NC3CCCCC3)oc3c2C(=O)c2ccccc2C3=O)cc(OC)c1OC` [Compound 19, 2-(Cyclohexylamino)-3-(3,4,5-trimethoxyphenyl)naphtho[2,3-b]furan-4,9-dione], the CC50 in data set [1] was more than 100 µM. The IC50 in data set [2] came out at 6 µM.

Regarding `CCCCNc1oc2c(c1-c1ccc([N+](=O)[O-])o1)C(=O)c1ccccc1C2=O` [Compound 26, 2-(Butylamino)-3-(5-nitrofuran-2-yl)naphtho[2,3-b]furan-4,9-dione], the IC50 in data set [2] is more than 10 µM.

Take `O=C1C(O)=C([C@H]2CC[C@H](c3ccc(Cl)cc3)CC2)C(=O)c2ccccc21` [atovaquone (7), atovaquone, reference compound]: the CC50 was 6 µM in data set [1] and 44 µM in data set [4]. Further, the IC50 in data set [3] is 11.1 µM; in data set [2], 0.001 µM.

Consider `Cn1ncc2cc(-c3c(NC(C)(C)C)oc4c3C(=O)c3ccccc3C4=O)ccc21` [Compound 13, 2-(tert-Butylamino)-3-(1-methyl-1H-indazol-5-yl)naphtho[2,3-b]furan-4,9-dione], for which, in data set [2], the concentration for half-maximal inhibition (IC50) is more than 10 µM.

As for `COc1ccc(-c2c(NC(C)(C)C)oc3c2C(=O)c2ccccc2C3=O)cc1OC` [Compound 12, 2-(tert-Butylamino)-3-(3,4-dimethoxyphenyl)naphtho[2,3-b]furan-4,9-dione], the IC50 in data set [2] is more than 10 µM.

For `CC(C)(C)Nc1oc2c(c1-c1ccc([N+](=O)[O-])o1)C(=O)c1ccccc1C2=O` [Compound 15, 2-(tert-Butylamino)-3-(5-nitrofuran-2-yl)naphtho[2,3-b]furan-4,9-dione], the IC50 in data set [2] was more than 10 µM.

Consider `CCCCNC=C1C(=O)C(=O)c2ccccc2C1=O` [Compound 29, 3-((Butylamino)methylene)naphthalene-1,2,4(3H)-trione], for which the CC50 in data set [1] is more than 50 µM; in data set [4], 46.5 µM. In addition, the IC50 was 6.33 µM in data set [3], less than 10 µM in data set [5] and 1.9 µM in data set [2].

Take `CC(C)(C)Nc1oc2c(c1C1CCN(Cc3ccccc3)CC1)C(=O)c1ccccc1C2=O` [Compound 17, 3-(1-Benzylpiperidin-4-yl)-2-(tert-butylamino)naphtho[2,3-b]furan-4,9-dione]: the CC50 in data set [1] stood at 86 µM. Also, the “fold less active than BNF15 against M. tuberculosis” value with M. tuberculosis H37Rv is “about 7 fold”. In addition, the IC50 in data set [2] was 2.5 µM.

On to `CC(C)(C)Nc1oc2c(c1-c1ccc(Cl)cc1)C(=O)c1ccccc1C2=O` [Compound 9, 2-(tert-Butylamino)-3-(4-chlorophenyl)naphtho[2,3-b]furan-4,9-dione], for which the IC50 in data set [2] is more than 10 µM.

Turning to `CC(C)(C)Nc1oc2c(c1C1CCN(C(=O)OC(C)(C)C)CC1)C(=O)c1ccccc1C2=O` [Compound 16, tert-Butyl 4-(2-(tert-Butylamino)-4,9-dioxo-4,9-dihydronaphtho[2,3-b]furan-3-yl)piperidine-1-carboxylate], the IC50 was 6.97 µM in data set [3], less than 10 µM in data set [5] and more than 10 µM in data set [2]. In data set [4], this compound returned a CC50 of 49.2 µM.

In data set [1], `O=C1c2ccccc2C(=O)c2c1oc(NC1CCCCC1)c2C1CCN(Cc2ccccc2)CC1` [Compound 22, 3-(1-Benzylpiperidin-4-yl)-2-(cyclohexylamino)naphtho[2,3-b]furan-4,9-dione] displayed a CC50 of 36 µM. In addition, the IC50 in data set [2] is 3.6 µM.

For `CC(C)(C)Nc1oc2c(c1-c1cc3ccccc3[nH]1)C(=O)c1ccccc1C2=O` [Compound 14, 2-(tert-Butylamino)-3-(1H-indol-2-yl)naphtho[2,3-b]furan-4,9-dione], the IC50 in data set [2] was more than 10 µM.

Turning to `CC(C)(C)Nc1oc2c(c1-c1cccc(Br)c1)C(=O)c1ccccc1C2=O` [Compound 10, 3-(3-Bromophenyl)-2-(tert-butylamino)naphtho[2,3-b]furan-4,9-dione], the IC50 in data set [2] was more than 10 µM.
